Assay results collected from several papers.
Compare with care: the assays were run in different laboratories.
TDP1: Tyrosyl-DNA phosphodiesterase 1 (TDP1, Homo sapiens, UniProt Q9NUW8)
SLC22A6: Solute carrier family 22 member 6 (SLC22A6, Homo sapiens, UniProt Q4U2R8)
PDE7A: High affinity 3',5'-cyclic-AMP phosphodiesterase 7A (PDE7A, Homo sapiens, UniProt Q13946)
MAOA: Amine oxidase [flavin-containing] A (MAOA, Homo sapiens, UniProt P21397)
PRMT3: Protein arginine N-methyltransferase 3 (PRMT3, Homo sapiens, UniProt O60678)

Structure (SMILES) | target | assay | setting | IC50 [µM]
COc1cc2c(OC)nc3c4cc5c(cc4cc(OCCCN4CCCC4)c3c2cc1OC)OCO5 | TDP1 | enzyme activity, inhibitor |  | 5.5 to 13
O=C(c1ccccc1)c1ccc2n1CCC2C(=O)O (stereo not shown) | SLC22A6 | transporter uptake, inhibitor |  | 0.653
C[C@@H]1C[C@H]2O[C@@H]2/C=C\C=C\C(=O)Cc2c(Cl)c(O)cc(O)c2C(=O)O1 | Mitogen-activated protein kinase kinase kinase 7 (MAP3K7, Homo sapiens, UniProt O43318) | enzyme activity, inhibitor, ATP luminescence |  | > 10
O=C(Cc1cccs1)N[C@@H]1C(=O)N2C(C(=O)[O-])=C(C[n+]3ccccc3)CS[C@H]12 | Rhomboid protease AarA (Providencia stuartii, UniProt P46116) | enzyme activity, inhibitor, fluorescence |  | 18
COc1ccc(C2=NN(C3CCCCCC3)C(=O)[C@@H]3CC=CC[C@H]23)cc1-c1ccc(C(N)=O)cc1 (relative stereo) | PDE7A | enzyme activity, inhibitor |  | > 10
O=c1cc(-c2ccc(O)cc2)oc2cc(O)c([C@@H]3O[C@H](CO)[C@@H](O)[C@H](O)[C@H]3O)c(O)c12 | MAOA | enzyme activity, inhibitor |  | 25.8
NC(=O)c1cnc2[nH]ccc2c1N[C@@H]1[C@@H]2CC3C[C@H]1C[C@@](O)(C3)C2 | SLC22A6 | transporter uptake, inhibitor, radiometric | 2 min | > 100
CC1(C)C(/C=C/C=C2/N(CCCc3ccccc3)c3ccc(Cl)cc3C2(C)C)=[N+](CCCc2ccccc2)c2ccc(Cl)cc21 | Protein arginine N-methyltransferase 5 (PRMT5, Homo sapiens, UniProt O14744) | enzyme activity, inhibitor, radiometric |  | 2.19
CCOc1ccc2c(-c3cc(C)nc(Nc4cc(OC)cc(C(F)(F)F)c4)n3)cnn2n1 | Homeodomain-interacting protein kinase 4 (HIPK4, Homo sapiens, UniProt Q8NE63) | enzyme activity, inhibitor |  | > 10
Nc1ncnc2c1ncn2[C@@H]1O[C@H](CSCCNC(=O)NCc2ccccc2)[C@@H](O)[C@H]1O | PRMT3 | enzyme activity, inhibitor, fluorescence |  | 0.52
CN(C)CCCN1c2ccccc2CCc2ccc(Cl)cc21 | Glutathione reductase, mitochondrial (GSR, Homo sapiens, UniProt P00390) | enzyme activity, inhibitor, absorbance |  | > 100
COc1cc(/C=C/C(=O)N2CCC(Cc3ccccc3)CC2)ccc1OC1CCCCC1 | MAOA | enzyme activity, inhibitor, fluorescence |  | 63.9
CCN(CC)CCCOc1cc2cc3c(cc2c2nc(OC)c4cc(OC)c(OC)cc4c12)OCO3 | TDP1 | enzyme activity, inhibitor, fluorescence |  | 5.4
CCn1ncc2c1-c1cnc(N)c(c1)O[C@H](C)c1cc(F)ccc1-c1nn(C)nc1C2 | High affinity nerve growth factor receptor (NTRK1, Homo sapiens, UniProt P04629) | enzyme activity, inhibitor |  | 0.26
O=c1cc(-c2ccc(O)c(O)c2)oc2cc(O[C@@H]3O[C@H](CO)[C@@H](O)[C@H](O)[C@H]3O)cc(O)c12 | L-lactate dehydrogenase A chain (LDHA, Homo sapiens, UniProt P00338) | enzyme activity, inhibitor | pH 7.4 | 139
Nc1ncnc2c1ncn2[C@@H]1O[C@H](CSCCNC(=O)Nc2ccc(Cl)cc2)[C@@H](O)[C@H]1O | PRMT3 | enzyme activity, inhibitor, fluorescence |  | 22
CSc1ccc(/C=C2/C(C)=C(CC(=O)O)c3cc(F)ccc32)cc1 | PDE7A | enzyme activity, inhibitor |  | > 100
CC[C@@H](C)[C@@H](NC(=O)[C@@H](CCC(N)=O)NC(=O)[C@H](NC(C)=O)C(C)C)C(=O)N[C@@H](C(=O)N[C@H](Cc1ccc(O)cc1)C(=O)N[C@H](CCCCN)C(N)=O)C(C)C | Insulin (INS, Homo sapiens, UniProt P01308) | enzyme activity, inhibitor | pH 7.4 | ~75
CC(C)(C)n1nc(-c2ccc3nc(OC4CC4)ccc3c2)c(C(N)=O)c1N | Receptor-interacting serine/threonine-protein kinase 2 (RIPK2, Homo sapiens, UniProt O43353) | cell-free assay |  | 0.2
